Measurements of several laboratories.
Compare with care: the assays were run in different laboratories.
Organism: Candida albicans
Observed: microbial growth
Method: broth dilution

SMILES	strain	time	MIC
COc1ccc(N2N=C(C(C)=O)SC2=C(C#N)C(=O)c2ccc(Nc3cnccn3)cc2)cc1	ATCC10231	–	25 µg/mL
O=C1/C(=C/c2ccc3ccccc3c2O)NC(=S)N1c1ccccc1	ATCC10 ATCC10231	–	20 µg/mL
COc1ccc(-n2nc(C(=O)c3ccc(Nc4cnccn4)cc3)sc2=N)cc1	ATCC10231	–	50 µg/mL
C[C@@H]1[C@H](O)[C@@H](C)/C=C/C=C/C=C/C=C/C=C/C=C/C=C/[C@H](O[C@@H]2O[C@H](C)[C@@H](O)[C@H](N)[C@@H]2O)C[C@@H]2O[C@](O)(C[C@@H](O)C[C@@H](O)[C@H](O)CC[C@@H](O)C[C@@H](O)CC(=O)O[C@H]1C)C[C@H](O)[C@H]2C(=O)O	SP3903	48 h	< 0.25 µM
N=c1sc(C(=O)c2ccc(Nc3cnccn3)cc2)nn1-c1ccccc1	ATCC10231	–	100 µg/mL
CCON=C1C=CC(=C(C#N)c2ccccc2)C=C1	ATCC10231	48 h	256 µg/mL
C/C(=N\C(=O)/N=C(\C)c1c(O)c2ccccc2oc1=O)c1c(O)c2ccccc2oc1=O	–	48 h	31.2 µg/mL
CC(=O)N1CCN(c2ccc(OCC3COC(Cn4ccnc4)(c4ccc(Cl)cc4Cl)O3)cc2)CC1 (stereo not shown)	58288	48 h	16 µM
C/C(=N\C(=S)/N=C(\C)c1c(O)c2ccccc2oc1=O)c1c(O)c2ccccc2oc1=O	–	48 h	3.9 µg/mL
Cc1ccc(N=Nc2c(N)nn3c(-c4ccc(C)cc4)cc(-c4ccc(OCc5ccccc5)cc4)nc23)cc1	ATCC10231	–	31.3 µg/mL
N#CC(=C1C=CC(=NOC(=O)OCc2ccccc2)C=C1)c1ccccc1	ATCC10231	48 h	256 µg/mL
CC(=O)C1=NN(c2ccccc2)C(=C(C#N)C(=O)c2ccc(Nc3cnccn3)cc2)S1	ATCC10231	–	100 µg/mL
OC(Cn1cncn1)(Cn1cncn1)c1ccc(F)cc1F	1	24 h	128 µg/mL
C[C@@H]1[C@H](O)[C@@H](C)/C=C/C=C/C=C/C=C/C=C/C=C/C=C/[C@H](O[C@@H]2O[C@H](C)[C@@H](O)[C@H](N)[C@@H]2O)C[C@@H]2O[C@](O)(C[C@@H](O)C[C@@H](O)[C@H](O)CC[C@@H](O)C[C@@H](O)CC(=O)O[C@H]1C)C[C@H](O)[C@H]2C(=O)O	ATCC90028	48 h	0.5 µg/mL
N=c1sc(C(=O)c2ccc(Nc3cnccn3)cc2)nn1-c1ccc([N+](=O)[O-])cc1	ATCC10231	–	12.5 µg/mL
C/C(=N\C1CCCCC1/N=C(\C)c1c(O)c2ccccc2oc1=O)c1c(O)c2ccccc2oc1=O (stereo not shown)	–	48 h	31.2 µg/mL
C#CCOC(=O)ON=C1C=CC(=C(C#N)c2ccccc2)C=C1	ATCC10231	48 h	4 µg/mL
COc1ccc(N=Nc2c(N)nn3c(-c4ccc(Cl)cc4Cl)cc(-c4ccc(OCc5ccccc5)cc4)nc23)cc1	ATCC10231	–	62.5 µg/mL
CC(=O)N1CCN(c2ccc(OCC3COC(Cn4ccnc4)(c4ccc(Cl)cc4Cl)O3)cc2)CC1 (stereo not shown)	ATCC10231	48 h	8 µg/mL
Nc1nn2c(-c3ccc(Cl)cc3Cl)cc(-c3ccc(OCc4ccccc4)cc3)nc2c1N=Nc1ccc(F)cc1	ATCC10231	–	62.5 µg/mL
CCCCCCCCCCCC(=O)ON=C1C=CC(=C(C#N)c2ccccc2)C=C1	ATCC10231	48 h	512 µg/mL
C/C(=N\C(=N)/N=C(\C)c1c(O)c2ccccc2oc1=O)c1c(O)c2ccccc2oc1=O	–	48 h	31.2 µg/mL
Cc1ccc(N=Nc2c(N)nn3c(-c4ccco4)cc(-c4ccc(OCc5ccccc5)cc4)nc23)cc1	ATCC10231	–	31.3 µg/mL
OC(Cn1cncn1)(Cn1cncn1)c1ccc(F)cc1F	SP3902	48 h	8 µM
CC(=O)N1CCN(c2ccc(OCC3COC(Cn4ccnc4)(c4ccc(Cl)cc4Cl)O3)cc2)CC1 (stereo not shown)	–	48 h	1.95 µg/mL
